Reference: ChEMBL document CHEMBL5724801, “EUbOPEN Chemogenomics Library - Multiplex” (2024)
Values joined by “and” are separate entries in the source; they are usually repeats but may differ in a detail not shown here. Equal entries are not always repeated.

Test system: U2OS
Test: Multiplex assay against U2OS
Format: toxicity, cell-based
Conditions: human
How it was run: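 Cells were classed with CellPathfinder machine-learning gating, first as Hoechst high-intensity objects or normal cells, then (normal cells) as healthy, pyknosed or fragmented nuclei, and finally (pyknosed cells) as mitotic or apoptotic. Staining of live cells at seeding used Hoechst33342, BioTracker Green Microtubule Cytoskeleton Dye, MitoTracker Red and Annexin V Alexa Fluor 680, with imaging on a CQ1 microscope at 37°C and 5% CO2 after compound addition. Tubulin, mitochondrial-mass and membrane-permeability phenotypes are per cents of healthy-nucleus cells.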

[1] = 12 h, 1 µM, compound concentration 1 uM
[2] = 12 h, 10 µM, compound concentration 10 uM
[3] = 24 h, 1 µM, compound concentration 1 uM
[4] = 24 h, 10 µM, compound concentration 10 uM
[5] = 48 h, 1 µM, compound concentration 1 uM
[6] = 48 h, 10 µM, compound concentration 10 uM

With `CNc1nc(NCc2ncccn2)c2c(-c3ccc4ncccc4c3)c[nH]c2n1` the “Population Apoptotic (%)” value [1] was 34.88% and 46.15%, the “Population Fragmented Nuclei (%)” value [1] was 1.68% and 0.68% and the “Population Healthy Nuclei (%)” value [1] was 88.01% and 90.48%. The “Population Hoechst High Intensity Objects (%)” value [1] was 0%, the “Population Membrane Permeable-Phenotype (%)” value [1] was 1.36% and 3.01% and the “Population Mitochondria Different-Phenotype (%)” value [1] was 0% and 4.51%. For the same molecule, the “Population Mitotic Cells (%)” value [1] was 65.12% and 53.85%, the “Population Normal (%)” value [1] was 100% and the “Population Pyknosed Nuclei (%)” value [1] was 10.31% and 8.84%. The “Population Tubulin-Different-Phenotype (%)” value [1] was 0.82% and 0.75%, the “Total Cell Count” value [1] was 417 and 147 and the “Population Apoptotic (%)” value [2] was 30.95% and 40%. The “Population Fragmented Nuclei (%)” value [2] was 0.88% and 3.14%, the “Population Healthy Nuclei (%)” value [2] was 86.76% and 84.28% and the “Population Hoechst High Intensity Objects (%)” value [2] was 0%. The “Population Membrane Permeable-Phenotype (%)” value [2] was 6.44% and 8.21%, the “Population Mitotic Cells (%)” value [2] was 69.05% and 60% and the “Population Normal (%)” value [2] was 100%. The “Population Pyknosed Nuclei (%)” value [2] was 12.35% and 12.58%, the “Population Tubulin-Different-Phenotype (%)” value [2] was 6.78% and 4.48% and the “Total Cell Count” value [2] was 340 and 159. The “Population Apoptotic (%)” value [3] was 48.89% and 42.86%, the “Population Fragmented Nuclei (%)” value [3] was 2.09% and 2.01% and the “Population Healthy Nuclei (%)” value [3] was 90.09% and 83.92%. For the same molecule, the “Population Hoechst High Intensity Objects (%)” value [3] was 0%, the “Population Membrane Permeable-Phenotype (%)” value [3] was 0.58% and 1.2% and the “Population Mitochondria Different-Phenotype (%)” value [3] was 0.19% and 6.59%. For the same molecule, the “Population Mitotic Cells (%)” value [3] was 51.11% and 57.14%, the “Population Normal (%)” value [3] was 100% and the “Population Pyknosed Nuclei (%)” value [3] was 7.83% and 14.07%. For the same molecule, the “Population Tubulin-Different-Phenotype (%)” value [3] was 0.58% and 0.6%, the “Total Cell Count” value [3] was 575 and 199 and the “Population Apoptotic (%)” value [4] was 29.41% and 43.75%. For the same molecule, the “Population Fragmented Nuclei (%)” value [4] was 2.37% and 4.04%, the “Population Healthy Nuclei (%)” value [4] was 89.57% and 87.88% and the “Population Hoechst High Intensity Objects (%)” value [4] was 0%. For the same molecule, the “Population Membrane Permeable-Phenotype (%)” value [4] was 1.59% and 2.3%, the “Population Mitotic Cells (%)” value [4] was 70.59% and 56.25% and the “Population Normal (%)” value [4] was 100%. For the same molecule, the “Population Pyknosed Nuclei (%)” value [4] was 8.06% and 8.08%, the “Population Tubulin-Different-Phenotype (%)” value [4] was 2.12% and 1.15% and the “Total Cell Count” value [4] was 422 and 198. For the same molecule, the “Population Apoptotic (%)” value [5] was 45% and 54.29%, the “Population Fragmented Nuclei (%)” value [5] was 3.04% and 1.19% and the “Population Healthy Nuclei (%)” value [5] was 87.45% and 88.36%. The “Population Hoechst High Intensity Objects (%)” value [5] was 0%, the “Population Membrane Permeable-Phenotype (%)” value [5] was 1.2% and 1.35% and the “Population Mitochondria Different-Phenotype (%)” value [5] was 0.11% and 4.39%. For the same molecule, the “Population Mitotic Cells (%)” value [5] was 55% and 45.71%, the “Population Normal (%)” value [5] was 100% and the “Population Pyknosed Nuclei (%)” value [5] was 9.51% and 10.45%. The “Population Tubulin-Different-Phenotype (%)” value [5] was 1.41% and 0.68%, the “Population Apoptotic (%)” value [6] was 55.56% and 56% and the “Population Fragmented Nuclei (%)” value [6] was 1.27% and 3.63%. For the same molecule, the “Population Healthy Nuclei (%)” value [6] was 89.84% and 88.12%, the “Population Hoechst High Intensity Objects (%)” value [6] was 0% and the “Population Membrane Permeable-Phenotype (%)” value [6] was 0.94% and 1.87%. The “Population Mitochondria Different-Phenotype (%)” value [6] was 0.78% and 7.87%, the “Population Mitotic Cells (%)” value [6] was 44.44% and 44% and the “Population Normal (%)” value [6] was 100%. For the same molecule, the “Population Pyknosed Nuclei (%)” value [6] was 8.89% and 8.25%, the “Population Tubulin-Different-Phenotype (%)” value [6] was 1.88% and 1.5% and the “Total Cell Count” value [6] was 709 and 303.
`Cl.c1ccc2c(c1)CCC[C@H]2Nc1nc2ccccc2[nH]1` was tested, and the “Population Apoptotic (%)” value [1] was 51.52% and 50%, the “Population Fragmented Nuclei (%)” value [1] was 1.35% and 1.11% and the “Population Healthy Nuclei (%)” value [1] was 89.73% and 86.67%. The “Population Hoechst High Intensity Objects (%)” value [1] was 0%, the “Population Membrane Permeable-Phenotype (%)” value [1] was 0.9% and 4.49% and the “Population Mitochondria Different-Phenotype (%)” value [1] was 0% and 8.33%. The “Population Mitotic Cells (%)” value [1] was 48.48% and 50%, the “Population Normal (%)” value [1] was 100% and the “Population Pyknosed Nuclei (%)” value [1] was 8.92% and 12.22%. For the same molecule, the “Population Tubulin-Different-Phenotype (%)” value [1] was 0.9% and 0.64%, the “Total Cell Count” value [1] was 370 and 180 and the “Population Apoptotic (%)” value [2] was 34.15% and 18.18%. For the same molecule, the “Population Fragmented Nuclei (%)” value [2] was 1.73% and 1.16%, the “Population Healthy Nuclei (%)” value [2] was 88.15% and 86.13% and the “Population Hoechst High Intensity Objects (%)” value [2] was 0%. For the same molecule, the “Population Membrane Permeable-Phenotype (%)” value [2] was 1.96% and 2.01%, the “Population Mitotic Cells (%)” value [2] was 65.85% and 81.82% and the “Population Normal (%)” value [2] was 100%. The “Population Pyknosed Nuclei (%)” value [2] was 10.12% and 12.72%, the “Population Tubulin-Different-Phenotype (%)” value [2] was 1.96% and 2.01% and the “Total Cell Count” value [2] was 405 and 173. For the same molecule, the “Population Apoptotic (%)” value [3] was 36.36% and 51.52%, the “Population Fragmented Nuclei (%)” value [3] was 1.17% and 2.47% and the “Population Healthy Nuclei (%)” value [3] was 92.41% and 83.95%. The “Population Hoechst High Intensity Objects (%)” value [3] was 0.19% and 0%, the “Population Membrane Permeable-Phenotype (%)” value [3] was 0.42% and 2.94% and the “Population Mitochondria Different-Phenotype (%)” value [3] was 0.21% and 7.35%. The “Population Mitotic Cells (%)” value [3] was 63.64% and 48.48%, the “Population Normal (%)” value [3] was 99.81% and 100% and the “Population Pyknosed Nuclei (%)” value [3] was 6.42% and 13.58%. The “Population Tubulin-Different-Phenotype (%)” value [3] was 0.21% and 1.47%, the “Total Cell Count” value [3] was 515 and 243 and the “Population Apoptotic (%)” value [4] was 40% and 51.85%. The “Population Fragmented Nuclei (%)” value [4] was 2.23% and 2.74%, the “Population Healthy Nuclei (%)” value [4] was 89.41% and 84.93% and the “Population Hoechst High Intensity Objects (%)” value [4] was 0%. The “Population Membrane Permeable-Phenotype (%)” value [4] was 1.87% and 2.69%, the “Population Mitochondria Different-Phenotype (%)” value [4] was 0.42% and 8.06% and the “Population Mitotic Cells (%)” value [4] was 60% and 48.15%. The “Population Normal (%)” value [4] was 100%, the “Population Pyknosed Nuclei (%)” value [4] was 8.36% and 12.33% and the “Population Tubulin-Different-Phenotype (%)” value [4] was 1.87% and 1.08%. The “Total Cell Count” value [4] was 538 and 219, the “Population Apoptotic (%)” value [5] was 36.59% and 47.06% and the “Population Fragmented Nuclei (%)” value [5] was 3.12% and 2.18%. For the same molecule, the “Population Healthy Nuclei (%)” value [5] was 88.61% and 85.44%, the “Population Hoechst High Intensity Objects (%)” value [5] was 0% and the “Population Membrane Permeable-Phenotype (%)” value [5] was 0.46% and 2.27%. The “Population Mitochondria Different-Phenotype (%)” value [5] was 0.11% and 6.25%, the “Population Mitotic Cells (%)” value [5] was 63.41% and 52.94% and the “Population Normal (%)” value [5] was 100%. The “Population Pyknosed Nuclei (%)” value [5] was 8.27% and 12.38%, the “Population Tubulin-Different-Phenotype (%)” value [5] was 0.57% and 0.85% and the “Total Cell Count” value [5] was 992 and 412. The “Population Apoptotic (%)” value [6] was 41.57% and 48.08%, the “Population Fragmented Nuclei (%)” value [6] was 2.25% and 2.98% and the “Population Healthy Nuclei (%)” value [6] was 88.65% and 82.93%. The “Population Hoechst High Intensity Objects (%)” value [6] was 0% and 0.27%, the “Population Membrane Permeable-Phenotype (%)” value [6] was 1.5% and 3.92% and the “Population Mitochondria Different-Phenotype (%)” value [6] was 0% and 3.92%. The “Population Mitotic Cells (%)” value [6] was 58.43% and 51.92%, the “Population Normal (%)” value [6] was 100% and 99.73% and the “Population Pyknosed Nuclei (%)” value [6] was 9.1% and 14.09%. For the same molecule, the “Population Tubulin-Different-Phenotype (%)” value [6] was 1.5% and 2.61% and the “Total Cell Count” value [6] was 978 and 370.
